# In ChEMBL document CHEMBL3112564, “Identification of clinically viable quinolinol inhibitors of botulinum neurotoxin A light chain” (J Med Chem, 2014):
# What was measured:
# [1] = molecular target: Botulinum neurotoxin type A (Clostridium botulinum, UniProt P0DPI0)
# [2] = system: Plasma; assay: Half life in human plasma at 1 uM by LC-MS/MS analysis; type: ADME, cell-free
# Summary of the method: (§1)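 Compound at 1.0 μM was incubated in plasma at 37 °C and sampled at 0, 1, 3, 5 and 24 h. Proteins were precipitated with cold acetonitrile containing internal standard, and samples were analysed by LC–MS/MS for percent remaining. Half-life came from regression analysis.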
# [3] = system: Plasma; assay: Half life in Sprague-Dawley rat plasma at 1 uM by LC-MS/MS analysis; type: ADME, cell-free
# Summary of the method: as §1
# [4] = system: Liver microsome; assay: Drug metabolism in human liver microsomes assessed as metabolic rate at 1 uM by reversed phase LC/MS analysis; type: ADME
# Summary of the method: (§2)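 Liver microsomes were from humans (pooled from 10 male donors) or male Sprague–Dawley rats aged 8–10 weeks. Incubations used 0.125 mg/mL total protein and 1.0 μM drug at 37 °C, sampled at 0, 5, 15, 30 and 60 min. Parent-to-product transitions were read by reversed-phase LC with triple quadrupole MS, and % remaining was taken relative to time zero. t1/2 = −ln(2)/k, with k from log–linear regression.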
# [5] = Aqueous solubility of the compound at pH 6.8 after 24 hrs by shake flask method; type: physicochemical; conditions: buffer, pH 6.8, 24 h
# Summary of the method: (§3)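 Miniaturized shake-flask method: analyte at 1.0 mM in aqueous solution at pH 1.0 or 6.8, shaken gently (600 rpm) in a syringeless filter at room temperature for 24 h. Filtrate was collected after a further 30 min, diluted in 50:50 MeCN/water with 0.1% formic acid, and analysed by LC–MS/MS. Calibration range was 0.05–12.5 μM at pH 6.8 and 5.0–25000 μM at pH 1.0.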
# [6] = system: Liver microsome; assay: Drug metabolism in Sprague-Dawley rat liver microsomes assessed as metabolic rate at 1 uM by reversed phase LC/MS analysis; type: ADME
# Summary of the method: as §2
# [7] = system: Plasma; assay: Metabolic stability in Sprague-Dawley rat plasma assessed as compound remaining at 1 uM measured at 3 hrs by LC-MS/MS analysis; type: ADME, cell-free
# Summary of the method: as §1
# [8] = system: Liver microsome; assay: Half life in human liver microsomes at 1 uM by reversed phase LC/MS analysis; type: ADME
# Summary of the method: as §2
# [9] = system: Liver microsome; assay: Half life in Sprague-Dawley rat liver microsomes at 1 uM by reversed phase LC/MS analysis; type: ADME
# Summary of the method: as §2
# [10] = Aqueous solubility of the compound at pH 1 after 24 hrs by shake flask method; type: physicochemical
# Summary of the method: as §3
# [11] = system: Plasma; assay: Metabolic stability in human plasma assessed as compound remaining at 1 uM measured at 3 hrs by LC-MS/MS analysis; type: ADME, cell-free
# Summary of the method: as §1
# [12] = organism: Homo sapiens; assay: Half life in human; type: ADME, organism-based; conditions: in vivo
# [13] = system: Serum; assay: Drug uptake in serum of alzheimer patient at 250 to 750 mg, po; type: ADME, cell-free; conditions: human, read-out: Drug uptake
# Botulinum neurotoxin type A, sequence (P0DPI0 2-448 limits assumed): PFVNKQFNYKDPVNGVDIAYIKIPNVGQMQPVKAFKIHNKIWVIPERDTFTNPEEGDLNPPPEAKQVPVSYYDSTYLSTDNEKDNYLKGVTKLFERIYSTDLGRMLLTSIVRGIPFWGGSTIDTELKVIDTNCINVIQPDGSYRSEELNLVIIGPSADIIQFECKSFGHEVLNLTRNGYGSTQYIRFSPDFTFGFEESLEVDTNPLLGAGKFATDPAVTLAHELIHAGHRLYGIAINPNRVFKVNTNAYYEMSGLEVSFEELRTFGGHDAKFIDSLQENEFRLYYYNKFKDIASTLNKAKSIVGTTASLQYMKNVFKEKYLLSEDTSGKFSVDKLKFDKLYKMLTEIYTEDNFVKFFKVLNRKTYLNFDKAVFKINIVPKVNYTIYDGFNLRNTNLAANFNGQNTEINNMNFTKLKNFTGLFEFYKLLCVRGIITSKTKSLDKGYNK
compound,measurement,setting,value
Cc1cccc(NC(c2ccc(C)s2)c2ccc3ccc(C)nc3c2O)n1 (stereo unspecified),IC50,[1],> 100 µM
Cc1ccc(C(Nc2ccccn2)c2ccc3cccnc3c2O)cc1 (stereo unspecified),IC50,[1],2.5 µM
CCCC(=O)NC(c1ccccc1Cl)c1ccc2cccnc2c1O (stereo unspecified),IC50,[1],> 100 µM
COc1cccc(C(NC(C)=O)c2ccc3cccnc3c2O)c1 (stereo unspecified),IC50,[1],> 100 µM
Oc1c(C(Nc2ccccn2)c2ccccc2)ccc2cccnc12 (stereo unspecified),t1/2,[2],11.4 h
same,t1/2,[3],13.5 h
same,Drug metabolism,[4],0.186 µM/min/mg
same,solubility,[5],0.078 µM
same,Drug metabolism,[6],0.637 µM/min/mg
same,Stability,[7],67.3%
same,t1/2,[8],0.493 h
same,t1/2,[9],0.143 h
same,IC50,[1],2.2 µM
same,solubility thermodynamic at 24 h,[10],1170 µM
CC(C)Oc1c(C(Nc2ccccn2)c2ccccc2)ccc2cccnc12 (stereo unspecified),IC50,[1],> 100 µM
CC(C)C(=O)NC(c1ccccc1Cl)c1ccc2cccnc2c1O (stereo unspecified),IC50,[1],> 100 µM
O=C(NC(c1ccccc1Cl)c1ccc2cccnc2c1O)c1ccccc1 (stereo unspecified),IC50,[1],0.8 µM
Cc1ccccc1C(Nc1ccccn1)c1ccc2cccnc2c1O (stereo unspecified),IC50,[1],3.6 µM
Cc1ccc2ccc(C(Nc3ccccn3)c3ccccc3C)c(O)c2n1 (stereo unspecified),IC50,[1],1.6 µM
Cc1cccc(NC(c2ccccc2[N+](=O)[O-])c2ccc3ccc(C)nc3c2O)n1 (stereo unspecified),IC50,[1],10.7 µM
Cc1ccnc(NC(c2ccccc2[N+](=O)[O-])c2ccc3ccc(C)nc3c2O)c1 (stereo unspecified),IC50,[1],0.9 µM
Cc1ccnc(NC(c2ccccn2)c2ccc3cccnc3c2O)c1 (stereo unspecified),IC50,[1],13.4 µM
Cc1ccnc(NC(c2ccccn2)c2ccc3ccc(C)nc3c2O)c1 (stereo unspecified),IC50,[1],2.1 µM
Cc1ccnc(NC(c2cccc([N+](=O)[O-])c2)c2ccc3cccnc3c2O)c1 (stereo unspecified),IC50,[1],4.6 µM
Cc1ccnc(NC(c2cccc([N+](=O)[O-])c2)c2ccc3ccc(C)nc3c2O)c1 (stereo unspecified),IC50,[1],1.1 µM
Cc1ccc2ccc(C(Nc3ccccn3)c3cccc(OCc4ccccc4)c3)c(O)c2n1 (stereo unspecified),IC50,[1],1.4 µM
Cc1cccc(NC(c2cccc(OCc3ccccc3)c2)c2ccc3ccc(C)nc3c2O)n1 (stereo unspecified),IC50,[1],3.5 µM
COc1cccc(C(Nc2cc(C)ccn2)c2ccc3ccc(C)nc3c2O)c1 (stereo unspecified),IC50,[1],2 µM
Cc1ccnc(NC(c2ccc(Cl)c(Cl)c2)c2ccc3cccnc3c2O)c1 (stereo unspecified),IC50,[1],1.5 µM
Cc1ccnc(NC(c2ccc(Cl)c(Cl)c2)c2ccc3ccc(C)nc3c2O)c1 (stereo unspecified),IC50,[1],1.2 µM
COc1ccc(C(Nc2ccccn2)c2ccc3cccnc3c2O)cc1OC (stereo unspecified),IC50,[1],6.2 µM
COc1ccc(C(Nc2ccccn2)c2ccc3ccc(C)nc3c2O)cc1OC (stereo unspecified),IC50,[1],3 µM
Oc1c(C(Nc2ccccn2)c2ccc(F)cc2)ccc2cccnc12 (stereo unspecified),IC50,[1],7.1 µM
Cc1ccc2ccc(C(Nc3ccccn3)c3ccc(F)cc3)c(O)c2n1 (stereo unspecified),IC50,[1],2.8 µM
Cc1ccc(C(Nc2ccccn2)c2ccc3ccc(C)nc3c2O)cc1 (stereo unspecified),IC50,[1],2.1 µM
CC(=O)NC(c1ccc(C)cc1)c1ccc2cccnc2c1O (stereo unspecified),IC50,[1],> 100 µM
CC(=O)NC(c1ccc(N(C)C)cc1)c1ccc2cccnc2c1O (stereo unspecified),IC50,[1],> 100 µM
CN(C)c1ccc(C(NC(=O)Cc2ccccc2)c2ccc3cccnc3c2O)cc1 (stereo unspecified),IC50,[1],7.1 µM
Cc1ccnc(NC(c2ccc(N(C)C)cc2)c2ccc3cccnc3c2O)c1 (stereo unspecified),IC50,[1],3.5 µM
Cc1ccnc(NC(c2ccc(N(C)C)cc2)c2ccc3ccc(C)nc3c2O)c1 (stereo unspecified),IC50,[1],2.5 µM
Cc1cccc(NC(c2ccc(N(C)C)cc2)c2ccc3ccc(C)nc3c2O)n1 (stereo unspecified),IC50,[1],4.5 µM
Cc1ccnc(NC(c2ccc([N+](=O)[O-])cc2)c2ccc3ccc(C)nc3c2O)c1 (stereo unspecified),t1/2,[2],42 h
same,t1/2,[3],109 h
same,Drug metabolism,[4],0.047 µM/min/mg
same,Drug metabolism,[6],0.271 µM/min/mg
same,Stability,[7],98.5%
same,t1/2,[8],1.93 h
same,t1/2,[9],0.338 h
same,IC50,[1],1 µM
same,Stability,[11],92.2%
same,solubility thermodynamic at 24 h,[10],997 µM
COc1ccc(C(Nc2ccccn2)c2ccc3cccnc3c2O)cc1 (stereo unspecified),t1/2,[2],6.1 h
same,t1/2,[3],5 h
same,Drug metabolism,[4],0.242 µM/min/mg
same,Drug metabolism,[6],0.487 µM/min/mg
same,Stability,[7],42.2%
same,t1/2,[8],0.378 h
same,t1/2,[9],0.188 h
same,IC50,[1],5.6 µM
same,Stability,[11],53.4%
same,solubility thermodynamic at 24 h,[10],102 µM
COc1ccc(C(Nc2ccccn2)c2ccc3ccc(C)nc3c2O)cc1 (stereo unspecified),t1/2,[2],10.7 h
same,t1/2,[3],5 h
same,Drug metabolism,[4],0.324 µM/min/mg
same,Drug metabolism,[6],0.627 µM/min/mg
same,Stability,[7],86.6%
same,t1/2,[8],0.283 h
same,t1/2,[9],0.147 h
same,IC50,[1],1.9 µM
same,Stability,[11],66.2%
same,solubility thermodynamic at 24 h,[10],76.7 µM
Cc1ccc2ccc(C(Nc3ccccn3)c3ccc(C)s3)c(O)c2n1 (stereo unspecified),IC50,[1],2 µM
Oc1c(C(Nc2ccccc2Cl)c2ccccn2)ccc2cccnc12 (stereo unspecified),IC50,[1],5.6 µM
Oc1c(C(Nc2ccccc2Cl)c2cccnc2)ccc2cccnc12 (stereo unspecified),IC50,[1],1.9 µM
CCOC(=O)c1ccc(NC(c2ccccn2)c2ccc3cccnc3c2O)cc1 (stereo unspecified),IC50,[1],5.1 µM
CCOC(=O)c1ccc(NC(c2cccnc2)c2ccc3cccnc3c2O)cc1 (stereo unspecified),IC50,[1],2.9 µM
COC(=O)c1cccc(NC(c2ccccn2)c2ccc3cccnc3c2O)c1 (stereo unspecified),IC50,[1],7.8 µM
COC(=O)c1cccc(NC(c2cccnc2)c2ccc3cccnc3c2O)c1 (stereo unspecified),IC50,[1],4.2 µM
CCCOC(=O)c1ccc(NC(c2ccccn2)c2ccc3cccnc3c2O)cc1 (stereo unspecified),IC50,[1],5.6 µM
CCCOC(=O)c1ccc(NC(c2cccnc2)c2ccc3cccnc3c2O)cc1 (stereo unspecified),IC50,[1],3 µM
COc1ccc(C)cc1NC(c1ccccn1)c1ccc2cccnc2c1O (stereo unspecified),IC50,[1],5.1 µM
COc1ccc(C)cc1NC(c1cccnc1)c1ccc2cccnc2c1O (stereo unspecified),IC50,[1],4.4 µM
Cc1cc(Cl)ccc1NC(c1ccccn1)c1ccc2cccnc2c1O (stereo unspecified),IC50,[1],5.2 µM
Cc1cc(Cl)ccc1NC(c1cccnc1)c1ccc2cccnc2c1O (stereo unspecified),IC50,[1],2.3 µM
Cc1cccc(NC(c2ccccn2)c2ccc3cccnc3c2O)c1 (stereo unspecified),IC50,[1],16.7 µM
Cc1cccc(NC(c2cccnc2)c2ccc3cccnc3c2O)c1 (stereo unspecified),IC50,[1],6.7 µM
Oc1c(CNc2ccccn2)ccc2cccnc12,t1/2,[2],14.2 h
same,t1/2,[3],12.9 h
same,Drug metabolism,[4],0.203 µM/min/mg
same,Drug metabolism,[6],0.149 µM/min/mg
same,Stability,[7],76.3%
same,t1/2,[8],0.452 h
same,t1/2,[9],0.613 h
same,IC50,[1],26.7 µM
same,Stability,[11],96.1%
same,solubility thermodynamic at 24 h,[10],1140 µM
Cc1ccc2c(Cl)cc(I)c(O)c2n1,IC50,[1],14.1 µM
Cc1ccnc(NC(c2ccc([N+](=O)[O-])cc2)c2ccc3cccnc3c2O)c1 (stereo unspecified),t1/2,[2],24.4 h
same,t1/2,[3],51.1 h
same,Drug metabolism,[4],0.215 µM/min/mg
same,Drug metabolism,[6],0.13 µM/min/mg
same,Stability,[7],100%
same,t1/2,[8],0.425 h
same,t1/2,[9],0.703 h
same,IC50,[1],4.3 µM
same,Stability,[11],90.9%
same,solubility thermodynamic at 24 h,[10],1050 µM
CCC(=O)NC(c1ccc(OC)c(OC)c1)c1ccc2cccnc2c1O (stereo unspecified),IC50,[1],> 100 µM
COc1cccc(C(Nc2cc(C)ccn2)c2ccc3cccnc3c2O)c1 (stereo unspecified),IC50,[1],3.3 µM
CCC(=O)NC(c1ccc(N(C)C)cc1)c1ccc2cccnc2c1O (stereo unspecified),IC50,[1],> 100 µM
CCC(=O)NC(c1ccccc1Cl)c1ccc2cccnc2c1O (stereo unspecified),IC50,[1],> 100 µM
Cc1ccc2cccc(O)c2n1 [8-HYDROXY QUINALDINE],IC50,[1],> 30 µM
Oc1c(Cl)cc(Cl)c2cccnc12 [CHLOROXINE],t1/2,[2],18.6 h
same,t1/2,[3],67.7 h
same,Drug metabolism,[4],0.112 µM/min/mg
same,solubility,[5],0.532 µM
same,Drug metabolism,[6],0.1 µM/min/mg
same,Stability,[7],100%
same,t1/2,[8],0.815 h
same,t1/2,[9],0.917 h
same,IC50,[1],11.5 µM
same,Stability,[11],100%
same,solubility thermodynamic at 24 h,[10],326 µM
Cc1ccc2c(Cl)cc(Cl)c(O)c2n1 [CHLORQUINALDOL],t1/2,[2],24.5 h
same,t1/2,[3],115 h
same,Drug metabolism,[4],0.19 µM/min/mg
same,Drug metabolism,[6],0.142 µM/min/mg
same,Stability,[7],96.9%
same,t1/2,[8],0.48 h
same,t1/2,[9],0.643 h
same,IC50,[1],10.1 µM
same,Stability,[11],92.2%
same,solubility thermodynamic at 24 h,[10],1100 µM
Oc1c(I)cc(Cl)c2cccnc12 [CLIOQUINOL],t1/2,[2],42.4 h
same,t1/2,[12],11 h
same,t1/2,[3],136 h
same,Drug metabolism,[4],0.086 µM/min/mg
same,concentration,[13],13 µM
same,Drug metabolism,[6],0.071 µM/min/mg
same,Stability,[7],83.9%
same,t1/2,[8],1.06 h
same,t1/2,[9],1.28 h
same,IC50,[1],20.3 µM
same,Stability,[11],100%
same,solubility thermodynamic at 24 h,[10],38.1 µM
Oc1cccc2cccnc12 [OXYQUINOLINE],IC50,[1],> 30 µM
